Source: ChEMBL document CHEMBL1123290, “Synthesis, antimalarial activity, and quantitative structure-activity relationships of tebuquine and a series of related 5-[(7-chloro-4-quinolinyl)amino]-3-[(alkylamino)methyl] [1,1'-biphenyl]-2-ols and N omega-oxides” (1986)

How the values were obtained:
Format in all cases: functional
Plasmodium berghei [1] = test: Antimalarial activity in primary screen
Plasmodium berghei [2] = test: Change in mean survival time for control (average 6.2 days) versus treated mice (Mus musculus) 72 hrs after 5 mg/kg subcutaneous dose
Plasmodium berghei [3] = test: Change in mean survival time for control (average 6.2 days) versus treated mice (Mus musculus) 72 hrs after 640 mg/kg subcutaneous dose
Plasmodium berghei [4] = test: Change in mean survival time for control (average of 6.2 days) versus treated mice (Mus musculus) 72 hrs after 80 mg/kg subcutaneous dose
Plasmodium berghei [5] = test: (§1) Change in mean survival time for control (average 6.2 days) versus treated mice (Mus musculus) 72 hrs after […] subcutaneous dose
Plasmodium berghei [6] = test: Change in mean survival time for control (average 6.2 days) versus treated mice (Mus musculus) 72 hrs after 10 mg/kg subcutaneous dose
Plasmodium berghei [7] = test: Change in mean survival time for control (average 6.2 days) versus treated mice (Mus musculus) 72 hrs after 160 mg/kg subcutaneous dose
Plasmodium berghei [8] = test: Change in mean survival time for control (average 6.2 days) versus treated mice (Mus musculus) 72 hrs after […] subcutaneous dose
Plasmodium berghei [9] = test: Change in mean survival time for control (average 6.2 days) versus treated mice (Mus musculus) 72 hrs after 20 mg/kg subcutaneous dose
Plasmodium berghei [10] = test: Change in mean survival time for control (average 6.2 days) versus treated mice (Mus musculus) 72 hrs after 320 mg/kg subcutaneous dose
Plasmodium berghei [11] = test: Difference in mean survival time in mice (Mus musculus) (control = 6.2 days) after single 40mg/kg subcutaneous dose 72hr post infection
Mus musculus [12] = test: Antimalarial activity of compound administered as a single subcutaneous dose of 10mg/kg, 72 hrs post infection measured as number of mice (Mus musculus) surviving at 60 days post infection
Outline: (§2)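 Mice were infected with a normal drug-sensitive Plasmodium berghei strain. At 72 h postinfection each received one subcutaneous dose of compound dissolved or suspended in peanut oil, in five-mouse groups per dose. The read-out was the number of mice alive at 60 days postinfection, which were scored as cured.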

Plasmodium berghei [13] = test: Antimalarial activity as 60-day survivors in Plasmodium berghei infected mice (Mus musculus) after single 160mg/kg subcutaneous dose 72 hr post infection; outline: as §2
Plasmodium berghei [14] = test: Antimalarial activity as 60-day survivors in infected mice (Mus musculus) after single 20 mg/kg subcutaneous dose 72hr post infection; outline: as §2
Plasmodium berghei [15] = test: Antimalarial activity as 60-day survivors in infected mice (Mus musculus) after single 320mg/kg subcutaneous dose 72 hr post infection; outline: as §2
Mus musculus [16] = test: Antimalarial activity, administered as a single subcutaneous dose of 40 mg/kg, 72 hrs post infection measured as number of mice (Mus musculus) surviving at 60 days post infection; outline: as §2
Mus musculus [17] = test: Antimalarial activity, administered as a single subcutaneous dose of 640 mg/kg, 72 hrs post infection measured as number of mice (Mus musculus) surviving at 60 days post infection; outline: as §2
Mus musculus [18] = test: Antimalarial activity, administered as a single subcutaneous dose of 80 mg/kg, 72 hrs post infection measured as number of mice (Mus musculus) surviving at 60 days post infection; outline: as §2
Plasmodium berghei [19] = test: Change in mean survival time of Plasmodium berghei infected mice (Mus musculus) on 1.25 mg/kg subcutaneous dose
Plasmodium berghei [20] = test: Difference in mean survival time of Plasmodium berghei infected mice (Mus musculus) after 10 mg/kg subcutaneous dose
Plasmodium berghei [21] = test: Change in mean survival time of Plasmodium berghei infected mice (Mus musculus) after […] subcutaneous dose
Plasmodium berghei [22] = test: Change in mean survival time for control (average 6.2 days) versus treated mice (Mus musculus) after 20 mg/kg subcutaneous dose
Plasmodium berghei [23] = test: Change in mean survival time for control (average 6.2 days) versus treated mice (Mus musculus) after 40 mg/kg subcutaneous dose
Plasmodium berghei [24] = test: Change in mean survival time of Plasmodium berghei infected mice (Mus musculus) after 5 mg/kg subcutaneous dose
Plasmodium berghei [25] = test: Change in mean survival time for control (average 6.2 days) versus treated mice (Mus musculus) after 160 mg/kg subcutaneous dose
Plasmodium berghei [26] = test: Change in mean survival time for control (average 6.2 days) versus treated mice (Mus musculus) after 320 mg/kg subcutaneous dose
Plasmodium berghei [27] = test: Change in mean survival time in control (average 6.2 days) versus treated mice (Mus musculus) after 80 mg/kg subcutaneous dose
Plasmodium berghei [28] = test: as §1; remark: listed apart in the source
Mus musculus [29] = test: Antimalarial activity of compound administered as a single subcutaneous dose of 5mg/kg, 72-h postinfection measured as number of mice (Mus musculus) surviving at 60 days postinfection; outline: as §2

| SMILES | ED30 (Plasmodium berghei [1]) [mg/kg] | Delta MST (Plasmodium berghei [2]) [days] | Delta MST (Plasmodium berghei [3]) [days] | Delta MST (Plasmodium berghei [4]) [days] | Delta MST (Plasmodium berghei [5]) [days] | Delta MST (Plasmodium berghei [6]) [days] | Delta MST (Plasmodium berghei [7]) [days] | Delta MST (Plasmodium berghei [8]) [days] | Delta MST (Plasmodium berghei [9]) [days] | Delta MST (Plasmodium berghei [10]) [days] | Delta MST (Plasmodium berghei [11]) [days] | No. of mice cured (Mus musculus [12]) | No. of mice cured (Plasmodium berghei [13]) | No. of mice cured (Plasmodium berghei [14]) | No. of mice cured (Plasmodium berghei [15]) | No. of mice cured (Mus musculus [16]) | No. of mice cured (Mus musculus [17]) | No. of mice cured (Mus musculus [18]) | Delta MST (Plasmodium berghei [19]) [days] | Delta MST (Plasmodium berghei [20]) [days] | also measured |
| --- | --- | --- | --- | --- | --- | --- | --- | --- | --- | --- | --- | --- | --- | --- | --- | --- | --- | --- | --- | --- | --- |
| CCN(CC)Cc1cc(Nc2ccnc3cc(Cl)ccc23)cc(-c2cccc(F)c2F)c1O | 8.7 | 13.7 | 19.8 | 33.3 | 0.7 | 16.7 | 35.1 | 6.7 | 22.2 | 19.8 | 39.4 | 1 | 2 | 2 | 4 | 3 | 4 | 3 |  |  |  |
| CCN(CC)Cc1cc(Nc2cc[n+]([O-])c3cc(Cl)ccc23)cc(-c2ccc(Cl)cc2)c1O | 9.2 |  |  |  |  |  |  |  |  |  |  | 2 | 5 | 3 | 5 | 4 | 5 | 5 | 0.7 | 14.2 | Delta MST (Plasmodium berghei [21]): 1.3 days; Delta MST (Plasmodium berghei [22]): 20.9 days; Delta MST (Plasmodium berghei [23]): 36.9 days; Delta MST (Plasmodium berghei [24]): 5.7 days |
| CCN(CC)Cc1cc(Nc2cc[n+]([O-])c3cc(Cl)ccc23)cc(-c2ccc(C(F)(F)F)cc2)c1O | 7.4 |  |  |  |  |  |  |  |  |  |  | 1 | 3 | 2 | 2 | 2 | 1 | 3 | 0.2 | 27.9 | Delta MST (Plasmodium berghei [25]): 13.2 days; Delta MST (Plasmodium berghei [21]): 2.6 days; Delta MST (Plasmodium berghei [22]): 33.6 days; Delta MST (Plasmodium berghei [26]): 12.7 days; Delta MST (Plasmodium berghei [23]): 28.6 days; Delta MST (Plasmodium berghei [24]): 13.6 days; Delta MST (Plasmodium berghei [27]): 19.7 days; Delta MST (Plasmodium berghei [28]): 16.5 days |
| CCN(CC)Cc1cc(Nc2ccnc3cc(Cl)ccc23)cc(-c2ccc(C(F)(F)F)cc2)c1O | 9.8 | 11 | 17 | 12 | 0 | 18.9 | 11.9 | 2 | 19.4 | 10.1 | 13 | 1 |  | 2 |  | 2 | 1 | 2 |  |  |  |
| CCN(CC)Cc1cc(Nc2ccnc3cc(Cl)ccc23)cc(-c2cccnc2)c1O | 31 | 10.6 | 34.8 | 19.6 | 1.8 | 8.6 | 18.8 | 5.4 | 13.6 | 37.8 | 20.3 | 1 | 4 | 1 | 4 | 1 | 3 | 1 |  |  | No. of mice cured (Mus musculus [29]): 1 |
